In ChEMBL document CHEMBL1949601, “γ-Carbolines: a novel class of cannabinoid agonists with high aqueous solubility and restricted CNS penetration” (Bioorg Med Chem Lett, 2012):
Converted amounts (≈) assume the structure as drawn.

What was measured:
Cannabinoid receptor 1 [1] = molecular target: T1, Cannabinoid receptor 1 (Homo sapiens, UniProt P21554); test: Displacement of [3H]-CP55,940 from human CB1 receptor expressed in HEK293 cells; format: cell-based
Cannabinoid receptor 1 [2] = molecular target: T1, Cannabinoid receptor 1; test: Agonist activity at human CB1 receptor expressed in HEK293 EBNA cells by [35S]GTPgamma binding assay; format: functional, cell-based
Cannabinoid receptor 2 = Cannabinoid receptor 2 (Homo sapiens, UniProt P34972); test: Binding affinity to human CB2 receptor
Chain of Cannabinoid receptor 2 (P34972 whole entry): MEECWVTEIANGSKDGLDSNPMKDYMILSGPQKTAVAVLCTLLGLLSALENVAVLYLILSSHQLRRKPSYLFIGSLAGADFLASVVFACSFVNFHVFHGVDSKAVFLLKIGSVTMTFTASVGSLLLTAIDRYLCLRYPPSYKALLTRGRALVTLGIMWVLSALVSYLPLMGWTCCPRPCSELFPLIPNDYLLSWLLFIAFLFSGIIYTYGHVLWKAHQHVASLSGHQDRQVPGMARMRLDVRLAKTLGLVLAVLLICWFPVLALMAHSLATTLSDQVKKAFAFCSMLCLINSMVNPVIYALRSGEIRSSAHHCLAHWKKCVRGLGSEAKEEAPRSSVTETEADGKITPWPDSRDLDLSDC

[3] = Aqueous solubility of the compound at pH 7.4; format: physicochemical
[4] = Apparent permeability across human Caco2 cells; format: ADME, cell-based; conditions: Caco-2
[5] = Ratio of drug uptake in brain to plasma of Sprague-Dawley rat at 1 mg/kg, sc; format: ADME, organism-based; design: dose 1 mg/kg, route subcutaneous; conditions: read-out: BPR
[6] = Metabolic stability in human liver microsomes; format: ADME, Microsome; conditions: read-out: Stability
[7] = Metabolic stability in rat liver microsomes; format: ADME, Microsome; conditions: read-out: Stability
[8] = Dissociation constant, pKa of the compound; format: physicochemical
[9] = molecular target: Voltage-gated inwardly rectifying potassium channel KCNH2 (Homo sapiens, UniProt Q12809); test: Inhibition of human Erg by voltage ion flux electrophysiological assay
Chain of Voltage-gated inwardly rectifying potassium channel KCNH2 (Q12809 whole entry): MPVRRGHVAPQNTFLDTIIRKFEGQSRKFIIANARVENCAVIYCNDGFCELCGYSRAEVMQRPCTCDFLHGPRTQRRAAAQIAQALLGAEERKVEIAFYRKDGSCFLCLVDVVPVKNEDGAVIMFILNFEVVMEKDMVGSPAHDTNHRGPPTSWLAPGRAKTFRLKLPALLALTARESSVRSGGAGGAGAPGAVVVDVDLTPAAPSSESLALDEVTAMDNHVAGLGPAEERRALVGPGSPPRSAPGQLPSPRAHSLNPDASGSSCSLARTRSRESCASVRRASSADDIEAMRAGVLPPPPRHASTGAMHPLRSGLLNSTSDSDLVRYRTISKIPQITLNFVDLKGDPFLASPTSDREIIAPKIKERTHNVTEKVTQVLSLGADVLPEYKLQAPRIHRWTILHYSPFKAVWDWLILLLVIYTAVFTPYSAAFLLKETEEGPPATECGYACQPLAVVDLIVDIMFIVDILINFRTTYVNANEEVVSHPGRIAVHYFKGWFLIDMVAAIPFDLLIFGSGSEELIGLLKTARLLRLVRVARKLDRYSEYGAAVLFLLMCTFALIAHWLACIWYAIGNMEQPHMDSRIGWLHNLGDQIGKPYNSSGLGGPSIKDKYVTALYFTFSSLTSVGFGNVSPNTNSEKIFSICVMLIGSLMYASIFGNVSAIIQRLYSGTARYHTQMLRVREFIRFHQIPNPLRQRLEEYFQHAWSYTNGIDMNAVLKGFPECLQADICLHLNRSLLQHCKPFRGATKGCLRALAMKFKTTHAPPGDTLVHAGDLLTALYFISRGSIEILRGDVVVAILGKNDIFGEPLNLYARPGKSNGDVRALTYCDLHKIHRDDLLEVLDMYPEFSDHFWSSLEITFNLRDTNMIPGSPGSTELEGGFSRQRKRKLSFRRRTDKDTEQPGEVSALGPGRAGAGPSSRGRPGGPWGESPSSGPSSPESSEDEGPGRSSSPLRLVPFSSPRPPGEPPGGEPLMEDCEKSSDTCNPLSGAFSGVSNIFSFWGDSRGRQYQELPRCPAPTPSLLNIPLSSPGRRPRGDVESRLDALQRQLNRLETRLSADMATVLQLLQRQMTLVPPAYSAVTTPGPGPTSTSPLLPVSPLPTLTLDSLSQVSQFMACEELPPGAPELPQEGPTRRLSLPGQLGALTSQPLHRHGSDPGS

Cannabinoid receptor 1 [10] = molecular target: T1, Cannabinoid receptor 1; test: Partial agonist activity at human CB1 receptor expressed in HEK293 EBNA cells by [35S]GTPgamma binding assay relative to Win55,212-2; format: functional, cell-based
Method in brief: (§1)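 Membranes from HEK293 EBNA cells stably transfected with cloned human CB1; agonism read out as [35S]GTPγS binding, EC50 determined; Emax expressed relative to Win55,212-2 as reference agonist. Mean of at least 2 independent measurements.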

Cannabinoid receptor 1 [11] = molecular target: T1, Cannabinoid receptor 1; test: Partial agonist activity at human CB1 receptor expressed in HEK293 EBNA cells by [35S]GTPgamma binding assay; format: functional, cell-based; method in brief: as §1
Cannabinoid receptor 1 [12] = molecular target: Cannabinoid receptor 1 (Rattus norvegicus, UniProt P20272); test: Agonist activity at CB1 receptor in rat brain tissue; format: functional, tissue-based
Chain of Cannabinoid receptor 1 (Rattus norvegicus, UniProt P20272) (P20272 whole entry): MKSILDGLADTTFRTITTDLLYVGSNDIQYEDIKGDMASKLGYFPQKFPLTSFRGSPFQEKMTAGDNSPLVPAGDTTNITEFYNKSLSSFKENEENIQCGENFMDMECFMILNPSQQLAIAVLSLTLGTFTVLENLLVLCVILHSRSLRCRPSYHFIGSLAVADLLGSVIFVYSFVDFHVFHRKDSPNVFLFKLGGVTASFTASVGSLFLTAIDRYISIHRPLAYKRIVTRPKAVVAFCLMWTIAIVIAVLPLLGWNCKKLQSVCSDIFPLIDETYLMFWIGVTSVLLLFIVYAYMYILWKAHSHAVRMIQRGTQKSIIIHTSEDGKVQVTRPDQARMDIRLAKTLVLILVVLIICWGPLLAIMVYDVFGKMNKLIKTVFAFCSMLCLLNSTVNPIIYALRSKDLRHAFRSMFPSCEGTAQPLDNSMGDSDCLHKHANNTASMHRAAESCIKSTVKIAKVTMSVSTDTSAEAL

[13] = molecular target: Cannabinoid receptor 1 (Rattus norvegicus) (UniProt P20272); test: Agonist activity at CB1 receptor in rat brain tissue relative to control; format: functional, tissue-based
Chain of Cannabinoid receptor 1 (Rattus norvegicus) (P20272 whole entry): as above

T1 sequence (P21554 whole entry): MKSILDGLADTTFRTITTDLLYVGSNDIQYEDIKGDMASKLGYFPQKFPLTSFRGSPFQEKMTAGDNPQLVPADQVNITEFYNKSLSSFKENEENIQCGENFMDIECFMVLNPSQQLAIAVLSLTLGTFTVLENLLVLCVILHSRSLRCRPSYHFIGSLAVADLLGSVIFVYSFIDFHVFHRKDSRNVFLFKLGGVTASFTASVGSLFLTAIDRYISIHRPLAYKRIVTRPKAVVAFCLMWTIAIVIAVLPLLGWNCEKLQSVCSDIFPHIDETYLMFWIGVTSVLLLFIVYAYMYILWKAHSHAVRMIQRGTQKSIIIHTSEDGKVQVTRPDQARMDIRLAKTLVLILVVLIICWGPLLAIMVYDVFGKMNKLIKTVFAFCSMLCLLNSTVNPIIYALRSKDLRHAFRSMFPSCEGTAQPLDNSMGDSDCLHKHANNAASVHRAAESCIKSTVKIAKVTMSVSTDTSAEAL

Row | SMILES | Ki (Cannabinoid receptor 1 [1]) | EC50 (Cannabinoid receptor 1 [2]) | further results
1 | CC1CCN(C(=O)c2ccc3c(c2)c2c(n3S(=O)(=O)N(C)C)CCN(C3CCCC3)C2)CC1 | 22 nM | 26 nM | 
2 | CCOc1ccc(Cc2nc3cc(N(C)S(=O)(=O)c4cccs4)ccc3n2CC2CCCCC2)nc1 | 3 nM | 6 nM | Ki (Cannabinoid receptor 2): 0.56 nM; solubility [3]: < 10 µg/mL; Papp [4]: 0.6 ×10⁻⁶ cm/s; Kp [5]: 0.07; microsomal CLint [6]: > 300 µL/min/mg; microsomal CLint [7]: > 300 µL/min/mg
3 | CCS(=O)(=O)n1c2c(c3cc(C(=O)N4CCC(C)CC4)ccc31)CN(C1CCOC1)CC2 (stereo not given) | 197 nM |  | pKa [8]: 5.9; IC50 [9]: 25000 nM
4 | C=CCn1c2c(c3cc(C(=O)N4CCC(C)CC4)ccc31)CN(C1CCCCC1)CC2 | 56 nM | 60 nM | microsomal CLint [6]: 135 µL/min/mg
5 | CCCS(=O)(=O)n1c2c(c3cc(C(=O)N4CCC(C)CC4)ccc31)CN(C1CCCC1)CC2 | 22 nM | 22 nM | 
6 | C=CCn1c2c(c3cc(C(=O)N4CCC(C)CC4)ccc31)CN(Cc1ccncc1)CC2 |  | 1360 nM | microsomal CLint [6]: > 300 µL/min/mg
7 | CCn1c2c(c3cc(C(=O)N4CCC(C)CC4)ccc31)CN(C1CCCC1)CC2 | 34 nM | 63 nM | 
8 | CC1CCN(C(=O)c2ccc3c(c2)c2c(n3S(=O)(=O)N(C)C)CCN(C3CCOCC3)C2)CC1 | 110 nM | 71 nM | 
9 | C=CCn1c2c(c3cc(C(=O)N4CCC(C)CC4)ccc31)CN(C1CCSC1)CC2 (stereo not given) |  | 5 nM | microsomal CLint [6]: > 300 µL/min/mg
10 | CCCn1c2c(c3cc(C(=O)N4CCC(C)CC4)ccc31)CN(C1CCOCC1)CC2 | 58 nM | 103 nM | 
11 | CCCC(=O)n1c2c(c3cc(C(=O)N4CCC(C)CC4)ccc31)CN(C1CCOCC1)CC2 | 102 nM |  | Emax (Cannabinoid receptor 1 [10]): 17%; EC50 (Cannabinoid receptor 1 [11]): 117 nM
12 | CCCS(=O)(=O)n1c2c(c3cc(C(=O)N4CCC(C)CC4)ccc31)CN(C1CCOCC1)CC2 | 115 nM | 129 nM | pKa [8]: 7.3; IC50 [9]: 2000 nM
13 | CC1CCN(C(=O)c2ccc3c(c2)c2c(n3S(=O)(=O)C(C)C)CCN(C3CCOCC3)C2)CC1 | 170 nM | 150 nM | 
14 | CC1CCN(C(=O)c2ccc3c(c2)c2c(n3S(=O)(=O)c3ccccc3)CCN(C3CCOCC3)C2)CC1 | 31 nM | 59 nM | 
15 | C=CCn1c2c(c3cc(C(=O)N4CCC(C)CC4)ccc31)CN(Cc1cccnc1)CC2 |  | > 14000 nM | microsomal CLint [6]: > 300 µL/min/mg
16 | C=CCn1c2c(c3cc(C(=O)N4CCC(C)CC4)ccc31)CN(C1CCCC1)CC2 | 9 nM | 33 nM | microsomal CLint [6]: 93 µL/min/mg
17 | C=CCn1c2c(c3cc(C(=O)N4CCC(C)CC4)ccc31)CN(Cc1ccccn1)CC2 |  | 5420 nM | 
18 | CCCS(=O)(=O)n1c2c(c3cc(C(=O)N4CCC(C)CC4)ccc31)CN(C1CCOC1)CC2 (stereo not given) | 320 nM |  | pKa [8]: 5.8
19 | CC1CCN(C(=O)c2ccc3c(c2)c2c(n3S(C)(=O)=O)CCN(C3CCOCC3)C2)CC1 | 239 nM | 473 nM | 

Row | SMILES | Ki (Cannabinoid receptor 1 [1]) | EC50 (Cannabinoid receptor 1 [2]) | further results
20 | CCOc1ccc(Cn2c3c(c4cc(C(=O)N5CCC(C)CC5)ccc42)CN(C2CCOCC2)CC3)cc1 | 51 nM | 53 nM | 
21 | Cn1c2c(c3cc(C(=O)N4CCCCC4)ccc31)CN(C1CCOCC1)CC2 | 226 nM |  | IC50 [9]: 18000 nM
22 | C=CCn1c2c(c3cc(C(=O)N4CCC(C)CC4)ccc31)CN(CC1CC1)CC2 | 143 nM | 768 nM | Ki (Cannabinoid receptor 2): 14 nM; solubility [3]: 3300 µg/mL (≈ 8430 µM); Papp [4]: 3 ×10⁻⁶ cm/s; EC50 (Cannabinoid receptor 1 [12]): 1440 nM; Kp [5]: 0.74; microsomal CLint [6]: 66 µL/min/mg; microsomal CLint [7]: > 300 µL/min/mg; Emax [13]: 47%
23 | CCCn1c2c(c3cc(C(=O)N4CCC(C)CC4)ccc31)CN(C1CCCC1)CC2 | 15 nM | 45 nM | 
24 | CC1CCN(C(=O)c2ccc3c(c2)c2c(n3S(=O)(=O)n3ccnc3)CCN(C3CCOCC3)C2)CC1 | 592 nM |  | 
25 | C=CCn1c2c(c3cc(C(=O)N4CCC(C)CC4)ccc31)CN(Cc1ccccc1)CC2 |  | 103 nM | microsomal CLint [6]: > 300 µL/min/mg
26 | CCCCCc1cc(O)c2c(c1)OC(C)(C)[C@@H]1CCC(C)=C[C@@H]21 [DRONABINOL] |  |  | solubility [3]: < 10 µg/mL; Kp [5]: 1
27 | CC1CCN(C(=O)c2ccc3c(c2)c2c(n3C(=O)N(C)C)CCN(C3CCOCC3)C2)CC1 | 2380 nM |  | 
28 | CC1CCN(C(=O)c2ccc3c(c2)c2c(n3S(C)(=O)=O)CCN(C3CCCC3)C2)CC1 | 36 nM | 50 nM | 
29 | CCS(=O)(=O)n1c2c(c3cc(C(=O)N4CCC(C)CC4)ccc31)CN(C1CCCC1)CC2 | 17 nM | 11 nM | 
30 | CCNS(=O)(=O)n1c2c(c3cc(C(=O)N4CCC(C)CC4)ccc31)CN(C1CCOCC1)CC2 | 424 nM |  | 
31 | CC1CCN(C(=O)c2ccc3c(c2)c2c(n3C)CCN(C3CCCC3)C2)CC1 | 32 nM | 77 nM | 
32 | C=CCn1c2c(c3cc(C(=O)N4CCC(C)CC4)ccc31)CN(CC1CCCC1)CC2 |  | 115 nM | microsomal CLint [6]: > 300 µL/min/mg
33 | C=CCn1c2c(c3cc(C(=O)N4CCC(C)CC4)ccc31)CN(C1CCOCC1)CC2 |  | 60 nM | microsomal CLint [6]: 42 µL/min/mg
34 | CCCCCOc1ccc(C(=O)c2cccc3ccccc23)c2ccccc12 |  |  | Ki (Cannabinoid receptor 2): 19 nM; solubility [3]: < 10 µg/mL; Kp [5]: 0.04
35 | CC1CCN(C(=O)c2ccc3[nH]c4c(c3c2)CN(C2CCCC2)CC4)CC1 | 264 nM | 4250 nM | 
36 | CCCCCCC(C)(C)c1cc(O)c2c(c1)OC(C)(C)[C@@H]1CC=C(C(=O)O)C[C@@H]21 [LENABASUM] |  |  | Kp [5]: 0.3
37 | CC1CCN(C(=O)c2ccc3c(c2)c2c(n3C)CCN(C3CCOCC3)C2)CC1 | 76 nM |  | IC50 [9]: 2600 nM
